Shown are actives, neighbours in structure and some others; about 1.9% of the full set was active somewhere.
Hsp70 activator: Hsp70 transcriptional activators, primary screen, cell-based, HeLa, Hsp70 promoter luciferase, luminescence, 10 µM | HeLa Hsp70 promoter luciferase reporter; scaled: vehicle 0, proteasome-inhibitor control 100% | activation, % at 10 µM | 200,000 compounds, 0.04% hits;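 active = activation above the mean across all tested compounds plus 3 SD, cutoff set per campaign, cut at about 5.5% in these data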
HIF act: HIF pathway transcriptional activators, primary screen, cell-based, U2OS HRE-luciferase, luminescence. activation, % at 7.5 µM (by protocol). 300,000 compounds, 0.32% hits. AID 1910, 2009. U2OS HRE-luciferase reporter; normalized: DMSO 0%, desferrioxamine 100%;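 active = mean activation of at least 10% of the iron chelator positive control signal, with at least half of replicates also reaching 10%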
H9c2 TAG inh: inhibitors of triacylglycerol accumulation, primary screen, cell-based, uHTS, fluorescence, H9c2. H9c2 cells, Nile Red lipid (TAG) fluorescence; cells loaded with 200 µM oleic acid. inhibition, % at 12.5 µM. 230,000 compounds, 0.66% hits. AID 651582, 2012;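 active = pattern-corrected inhibition of lipid staining of at least 50% with the nuclear-stain viability signal not falling by more than 50%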
GAA850 FXN act: FXN promoter activators, primary screen, cell-based, luciferase luminescence, HEK293 lucGAA850. activation, % at 6 µM. HEK293 lucGAA850 FXN promoter luciferase reporter, 24 h; percent of 10 µM SAHA response. 360,000 compounds, 0.56% hits;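 active = activation above the average of all compounds screened plus 3 SD, cutoff fixed separately per campaign, cut at about 7.5% in these data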
ABHD5 PLIN5 PPI: ABHD5-PLIN5 interaction inhibitors, primary screen, cell lysate, split luciferase complementation, luminescence; Perilipin-5 (Homo sapiens) + 1-acylglycerol-3-phosphate O-acyltransferase ABHD5 (Homo …; Split G. princeps luciferase complementation, 4 h; inhibition, % at 4 µM; 360,000 compounds, 0.78% hits; AID 602281, 2012;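 active = inhibition above the mean inhibition across every tested compound plus 3 SD, cut at about 22% in these data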
Rad51 HR inh: human RAD51 strand exchange inhibitors, primary screen, biochemical, fluorescence; hRad51 DNA strand exchange, fluorescence dequenching; 200,000 compounds, 0.085% hits; DNA repair protein RAD51 homolog 1 (Homo sapiens), Q06609; inhibition, % at 10 µM;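 active = inhibition above 40% at the single screening dose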
Target sequence (Q06609 whole entry, looked up): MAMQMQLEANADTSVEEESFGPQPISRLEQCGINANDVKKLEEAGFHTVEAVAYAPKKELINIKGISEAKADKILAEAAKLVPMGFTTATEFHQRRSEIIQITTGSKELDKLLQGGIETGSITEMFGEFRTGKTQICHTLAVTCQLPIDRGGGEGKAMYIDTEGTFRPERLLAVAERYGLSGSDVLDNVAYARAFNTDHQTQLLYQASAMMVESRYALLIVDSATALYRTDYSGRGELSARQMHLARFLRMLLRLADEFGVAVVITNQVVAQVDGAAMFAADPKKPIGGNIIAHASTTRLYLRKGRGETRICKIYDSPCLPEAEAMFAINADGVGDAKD
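Test system: preformed human Rad51 ssDNA filaments. Compound dosing: single dose, 10 µM final compound. Incubation: filaments 15 min 37 °C, then compound 30 min. Technique: FRET fluorescence dequenching, excitation 485 nm, emission 520 nm. Read-out basis: percent inhibition from fluorescence, normalised to plate control and blank means. Benchmarks: plate controls and plate blanks.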
Large screens that a line does not name were inactive.

Fc1cccc(/C=N/Nc2nccnc2Cl)c1	HIF act 78 (no result: Hsp70 activator, Rad51 HR inh)
O=C(N/N=C/c1cc(Cl)ccc1O)c1ccc(Br)cc1	none (no result: HIF act, H9c2 TAG inh)
Cc1cc(NC(=O)CSc2nnc(CNC(=O)c3ccccc3)o2)no1	none (no result: Hsp70 activator, Rad51 HR inh)
CC(OC(=O)[C@@H](NS(=O)(=O)c1ccccc1)C(C)C)C(=O)c1c(N)n(C)c(=O)n(C)c1=O (stereo partly specified)	none (no result: Hsp70 activator, HIF act, Rad51 HR inh)
Cc1nc(C)c(C(=O)N/N=C/c2cc(Br)ccc2O)s1	HIF act 29 (no result: Hsp70 activator)
Oc1ccc(CCNc2c3ccccc3nc3ccccc23)cc1O	HIF act 18 (no result: Hsp70 activator, H9c2 TAG inh, Rad51 HR inh)
COc1ccccc1NC(=O)c1nc(S(=O)(=O)Cc2ccccc2)ncc1Cl	HIF act 634 (no result: Hsp70 activator, H9c2 TAG inh, Rad51 HR inh)
O=C(N/N=C/c1cc(Br)ccc1O)c1ccncc1	HIF act 34, H9c2 TAG inh 56 (no result: Hsp70 activator)
C[C@H](O)[C@@H]1CN2CCc3c([nH]c4ccccc34)[C@@H]2C[C@@H]1N(C)C(=O)Nc1cccc2ccccc12	none (no result: Hsp70 activator, HIF act, H9c2 TAG inh, GAA850 FXN act, Rad51 HR inh)
Cc1cccnc1C(NC(=O)C1CCN(CCOc2ccc(F)cc2)CC1)c1ccc(F)cc1 (stereo unspecified)	none (no result: Hsp70 activator, HIF act, Rad51 HR inh)
O=C(N/N=C/c1cc(Br)ccc1OC(=O)c1ccc(Br)cc1)c1ccncc1	HIF act 19 (no result: Hsp70 activator, H9c2 TAG inh, Rad51 HR inh)
CC(C)[C@H](NC(=O)c1ccc(F)cc1)C(=O)N(C)Cc1cccs1	none (no result: Hsp70 activator, HIF act, Rad51 HR inh)
O=C(N/N=C/c1ccc(F)cc1)c1cccc(NC(=O)c2ccccc2Cl)c1	none (no result: Hsp70 activator, H9c2 TAG inh, Rad51 HR inh)
COc1cccc(CNC(=O)CCS(=O)(=O)c2ccc3c(c2)CC(C)N3C(=O)C2CC2)c1 (stereo unspecified)	none (no result: Hsp70 activator, HIF act, H9c2 TAG inh, Rad51 HR inh)
CCCCCC(=O)Nc1ccc(C(=O)COC(=O)c2ccccn2)cc1	none (no result: Hsp70 activator, Rad51 HR inh)
COC(=O)Nc1ccc(OCC(=O)N2CCOCC2)cc1	none (no result: H9c2 TAG inh, Rad51 HR inh)
O=C1[C@H]2[C@@H](c3ccc(F)cc3)N3C(=O)N(c4ccc(Br)cc4)C(=O)[C@@]3(Cc3ccc(Cl)cc3)[C@H]2C(=O)N1C1CCCCC1	GAA850 FXN act 9.5 (no result: Hsp70 activator, H9c2 TAG inh, Rad51 HR inh)
O=C(COc1ccc(S(=O)(=O)N2CCOCC2)cc1Cl)NC1CCCCC1	none (no result: Hsp70 activator, Rad51 HR inh)
COc1ccc(-c2cn3nc(SCC(=O)NCC4CCCO4)ccc3n2)cc1 (stereo unspecified)	HIF act 19 (no result: Hsp70 activator, H9c2 TAG inh, Rad51 HR inh)
CS(=O)(=O)c1ccc(C(=O)Nc2nc(-c3ccco3)c(-c3ccco3)s2)cc1	ABHD5 PLIN5 PPI 22 (no result: Hsp70 activator, HIF act, Rad51 HR inh)
CN(Cc1ccc(OC(F)F)cc1)C(=O)c1cccc(S(=O)(=O)N2CCN(c3ccccc3)CC2)c1	none (no result: Hsp70 activator, HIF act, Rad51 HR inh)
Cc1ccc(N=Nc2ccc(O)c(/C=N\NC(=O)c3ccc(N)cc3)c2)cc1C	HIF act 11
N#Cc1ccccc1S(=O)(=O)N1CCN(C(=O)[C@H](Cc2ccccc2)NC(=O)c2ccco2)CC1	none (no result: Hsp70 activator, HIF act, Rad51 HR inh)
CC(=O)Nc1nc(NCc2ccccc2Cl)n(-c2ccccc2)n1	none (no result: Hsp70 activator, H9c2 TAG inh, Rad51 HR inh)
CN1CCN(CC(=O)N2CCn3c4c(c5cc(C6CCCCC6)ccc53)CCCC42)CC1 (stereo unspecified)	ABHD5 PLIN5 PPI 23 (no result: H9c2 TAG inh)
CC[C@@]12C(=O)N(c3cccc(F)c3)C(=O)N1[C@H](c1ccc(F)cc1)[C@@H]1C(=O)N(C3CCCCC3)C(=O)[C@@H]12	GAA850 FXN act 13 (no result: Hsp70 activator, Rad51 HR inh)
O=C1CCCc2ccccc2N1Cc1ccc(F)cc1	HIF act 42
CCCNC(=O)Cn1c(=O)oc2cc(S(=O)(=O)N3CCCC3)ccc21	none (no result: Hsp70 activator, Rad51 HR inh)
c1ccc(CNc2c3ccccc3nc3ccccc23)cc1	HIF act 20 (no result: Hsp70 activator, H9c2 TAG inh, Rad51 HR inh)
CCc1ccc(OCC(=O)Nc2ccncc2)c(Br)c1	HIF act 13 (no result: Hsp70 activator, H9c2 TAG inh, Rad51 HR inh)
CC(C)CCN1C(N(C)C)=NC[C@@H]1C	none (no result: Hsp70 activator, HIF act, Rad51 HR inh)
CCCCCCCCCCn1c2c(c(=N)c3c1CCC3)CCC2	ABHD5 PLIN5 PPI 23
CNC(=S)N(CCO)Cc1cc2cc3c(cc2[nH]c1=O)OCO3	none (no result: Hsp70 activator, H9c2 TAG inh, Rad51 HR inh)
O/N=C/c1ccccc1OCc1ccccc1Cl	none
Cc1nc2ccccc2cc1C(=O)N(C)Cc1ccccc1	none (no result: Hsp70 activator, H9c2 TAG inh, Rad51 HR inh)
O=C(N/N=C\c1cc(Br)ccc1O)c1ccc(S(=O)(=O)N2CCCCC2)cc1	HIF act 37 (no result: H9c2 TAG inh)
O=C(CN1C(=O)c2cccc3cccc1c23)Nc1ccccc1C(=O)NCc1ccco1	ABHD5 PLIN5 PPI 23
Nc1nonc1C(=O)N/N=C/c1cc(Br)ccc1O	HIF act 22 (no result: H9c2 TAG inh, GAA850 FXN act, ABHD5 PLIN5 PPI)
O=C(O)c1ccc2c(c1)C(=O)N(c1ccc(Nc3ccccc3)cc1)C2=O	none (no result: Hsp70 activator, H9c2 TAG inh, Rad51 HR inh)
COc1ccc(Nc2nc(N)nc(CSC(=S)N3CCN(C)CC3)n2)cc1	none (no result: H9c2 TAG inh)
O=C(Nc1nc(NC(=O)c2ccco2)n(-c2ccccc2)n1)c1ccccc1	HIF act 12 (no result: H9c2 TAG inh)
O=C(COc1ccccc1/C=C\c1nc(O)c([N+](=O)[O-])c(=O)[nH]1)Nc1ccccc1	ABHD5 PLIN5 PPI 23 (no result: HIF act)
C=CC(=O)Nc1ccc(CN2C(=O)N(c3c(Cl)c(OC)cc(OC)c3Cl)Cc3cnc(NCCCCN(CC)CC)nc32)cc1	H9c2 TAG inh 66 (no result: Hsp70 activator, HIF act, Rad51 HR inh)
COc1ccc(C2CC(c3ccccc3)=NN2c2ccc(S(N)(=O)=O)cc2)cc1OC (stereo unspecified)	none
CC(=O)N1CC(C)Oc2ccc(S(=O)(=O)NC(CC(=O)O)c3ccccc3)cc21 (stereo unspecified)	none (no result: Hsp70 activator, H9c2 TAG inh, Rad51 HR inh)
CC(=O)Nc1nc(NC(=O)/C=C/c2ccccc2)n(-c2ccccc2)n1	HIF act 10 (no result: H9c2 TAG inh)
CCOC(=O)c1c(N)sc(C(N)=O)c1C	none
CC1CC(OCC(O)C[N+]2(C)CCOCC2)CC(C)(C)C1 (stereo unspecified)	none
CCOC(=O)c1c(C)[nH]c(C)c1S(=O)(=O)N1CCN(c2ccc([N+](=O)[O-])cc2)CC1	none (no result: Hsp70 activator, H9c2 TAG inh, Rad51 HR inh)
CC(=O)Nc1ccc(NC(=O)c2nc(S(=O)(=O)Cc3cccc(C)c3)ncc2Cl)cc1	ABHD5 PLIN5 PPI 66 (no result: Hsp70 activator, H9c2 TAG inh, Rad51 HR inh)
